Source: ChEMBL document CHEMBL4038314, “Synthetic Modification within the "RPRL" Region of Apelin Peptides: Impact on Cardiovascular Activity and Stability to Neprilysin and Plasma Degradation” (J Med Chem, 2017)
Activity calls are given as the source filed them. The rule behind the calls is not given here. Starred links: 1 amine or outer side, 2 acyl side, 3 side chain; linkers in the order of their positions; H or OH if unused. Non-standard residues stand in square brackets, D forms with d. Residues, ends and D or L forms follow the SMILES beside them. Phe(4-Br) = N[C@@H](Cc1ccc(Br)cc1)C(=O)O; azaLeu = CC(C)CN(N[*:1])C(=O)[*:2]; αMeR = C[C@](N)(CCCNC(=N)N)C(=O)O; NMeL = CN[C@@H](CC(C)C)C(=O)O; αMeL = CC(C)C[C@](C)(N)C(=O)O; Nle = CCCC[C@H](N)C(=O)O; Aib = CC(C)(N)C(=O)O

Legend:
Neprilysin [1] = biological target: T1, Neprilysin (Homo sapiens, UniProt P08473); experiment: Drug metabolism assessed as recombinant human NEP-medited peptide proteolysis at 1 mM up to 72 hrs by LC-MS analysis; format: ADME; details: 1000 µM
T1 sequence (P08473 whole entry): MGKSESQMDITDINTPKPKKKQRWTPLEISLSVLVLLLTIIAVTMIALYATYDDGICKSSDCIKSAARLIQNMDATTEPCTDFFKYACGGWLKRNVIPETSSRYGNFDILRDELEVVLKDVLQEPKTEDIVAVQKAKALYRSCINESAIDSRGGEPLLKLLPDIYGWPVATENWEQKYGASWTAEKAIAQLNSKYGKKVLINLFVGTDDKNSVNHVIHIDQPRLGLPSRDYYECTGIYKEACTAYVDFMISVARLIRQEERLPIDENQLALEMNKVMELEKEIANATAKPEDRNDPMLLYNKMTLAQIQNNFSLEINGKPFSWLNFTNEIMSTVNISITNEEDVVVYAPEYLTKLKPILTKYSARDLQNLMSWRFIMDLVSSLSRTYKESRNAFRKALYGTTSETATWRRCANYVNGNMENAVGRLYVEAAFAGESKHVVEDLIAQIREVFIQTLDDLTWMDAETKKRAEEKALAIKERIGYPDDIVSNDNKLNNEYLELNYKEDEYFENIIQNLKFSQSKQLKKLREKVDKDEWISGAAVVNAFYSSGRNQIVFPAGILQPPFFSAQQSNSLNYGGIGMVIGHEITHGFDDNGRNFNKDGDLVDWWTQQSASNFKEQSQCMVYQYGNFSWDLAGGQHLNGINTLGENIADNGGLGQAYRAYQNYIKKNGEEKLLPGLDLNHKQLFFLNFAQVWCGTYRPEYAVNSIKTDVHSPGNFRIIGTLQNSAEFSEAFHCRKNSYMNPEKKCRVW
How it was run: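 Recombinant human NEP, 3.1 nM final in 100 mM Tris, 100 mM NaCl, 10 μM ZnCl2, pH 7.5, preincubated 10 min at 37 °C. Then 5 μL of 1 mM peptide stock and dansyl-YVG internal standard added; incubated at 37 °C for up to 72 h. Extracted-ion LC−MS ratio of parent to standard compared with 0 h and converted to percent cleaved.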

Neprilysin [2] = biological target: T1, Neprilysin; experiment: Drug degradation in human plasma assessed as NEP-mediated degradation by measuring amount of apelin remaining after 60 mins by RP-HPLC analysis; format: ADME; details: 1 h
How it was run: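 Human plasma (20 μL) prewarmed to 37 °C, then 5 μL of 400 μM peptide added and incubated for set times; done in triplicate. Quenched with 10% aqueous TFA, dansyl-YVG internal standard added, and peptides recovered on a C18 spin column with 40% acetonitrile/0.1% TFA. Analysed by C18 RP-HPLC; peptide/standard peak-area ratio compared with the 0 min ratio.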

Heart [3] = experiment: Cardioprotective activity against Langendorff isolated mouse heart ischemia-reperfusion model assessed as minimum derivative change in diastolic pressure over time at 1 uM administered for 10 mins during start of 40 mins reperfusion period post 30 mins ischemic induction; format: functional, tissue-based
How it was run: (§1)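 Mouse hearts (heparinized, isoflurane 1.5−2%) excised and Langendorff-perfused at constant 80 mmHg with modified Krebs−Henseleit buffer, 37 °C, 95% O2/5% CO2, pH 7.4. After 10 min baseline, 30 min global ischemia, then 40 min reperfusion. Peptide at 1 μM given for the first 10 min of reperfusion, with saline sham and native apelin-17 as controls. Left ventricular function recorded continuously.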

Mus musculus [4] = experiment: Cardiovascular activity in anesthetized mouse assessed as decrease in blood pressure at 1.4 uM/kg, iv relative to control; format: functional, organism-based
How it was run: (§2)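 Mice under 1.5% isoflurane, body temperature held at 36 °C on a heating pad. Aorta cannulated via the right carotid artery with a 1.2F PV loop catheter to record arterial pressure and heart rate continuously. Peptide given systemically through the right internal jugular vein.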

Heart [5] = experiment: Cardioprotective activity against Langendorff isolated mouse heart ischemia-reperfusion model assessed as improvement in RPP at 1 uM administered for 10 mins during start of 40 mins reperfusion period post 30 mins ischemic induction; format: functional, tissue-based; how it was run: as §1
Mus musculus [6] = experiment: Cardiotoxicity in anesthetized mouse assessed as induction of tachycardia at 1.4 uM/kg, iv relative to control; format: toxicity, organism-based; details: in vivo, 1.4 µmol/kg; how it was run: as §2
Heart [7] = experiment: Cardioprotective activity against Langendorff isolated mouse heart ischemia-reperfusion model assessed as improvement in LVDP at 1 uM administered for 10 mins during start of 40 mins reperfusion period post 30 mins ischemic induction; format: functional, tissue-based; how it was run: as §1
Heart [8] = experiment: Cardioprotective activity against Langendorff isolated mouse heart ischemia-reperfusion model assessed as maximum derivative change in systolic pressure over time at 1 uM administered for 10 mins during start of 40 mins reperfusion period post 30 mins ischemic induction; format: functional, tissue-based; how it was run: as §1
Neprilysin [9] = biological target: T1, Neprilysin; experiment: Inhibition of recombinant human NEP using pyr-1-apelin-13 as substrate assessed as peptide degradation at 1 mM preincubated for 10 mins followed by substrate addition measured after 72 hrs by LC-MS analysis; details: 1000 µM
How it was run: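 Recombinant human NEP, 3.1 nM in Tris/NaCl/10 μM ZnCl2 buffer, pH 7.5, preincubated 10 min at 37 °C with 5 μL of 1 mM analogue stock (equimolar to substrate) plus dansyl-YVG standard. Then 5 μL of 1 mM pyr-1-apelin-13 added. Aliquots taken at 0, 1, 4, 24 and 72 h and analysed by LC−MS; duplicate per time point.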

Row | SMILES | Drug metabolism (Neprilysin [1]) | Drug degradation (Neprilysin [2]) [%] | inhibition (INH) (Neprilysin [9]) | Activity (Heart [3]) | Activity (Mus musculus [4]) | Activity (Heart [5]) | Activity (Mus musculus [6]) | Activity (Heart [7]) | Activity (Heart [8])
1 | CCCC[C@H](NC(=O)[C@@H]1CCCN1C(=O)CNC(=O)[C@H](CCCCN)NC(=O)[C@H](Cc1c[nH]cn1)NC(=O)[C@H](CO)NC(=O)[C@@H](CC(C)C)NC(=O)[C@H](CCCNC(=N)N)NC(=O)[C@@H]1CCCN1C(=O)[C@H](CCCNC(=N)N)NC(=O)[C@@H]1CCC(=O)N1)C(=O)NC(C)(C)C(=O)N[C@@H](Cc1ccc(Br)cc1)C(=O)O | Metabolite_Notdetected | 22 | Not Active | – | inactive | – | – | – | –
2 | CCCC[C@H](NC(=O)[C@@H]1CCCN1C(=O)CNC(=O)[C@H](CCCCN)NC(=O)[C@H](Cc1c[nH]cn1)NC(=O)[C@H](CO)NC(=O)N(CC(C)C)NC(=O)[C@H](CCCNC(=N)N)NC(=O)[C@@H]1CCCN1C(=O)[C@H](CCCNC(=N)N)NC(=O)[C@@H]1CCC(=O)N1)C(=O)NC(C)(C)C(=O)N[C@@H](Cc1ccc(Br)cc1)C(=O)O | Metabolite_Notdetected | 2 | Not Active | inactive | – | inactive | – | inactive | inactive
3 | CCCC[C@H](NC(=O)[C@@H]1CCCN1C(=O)CNC(=O)[C@H](CCCCN)NC(=O)[C@H](Cc1c[nH]cn1)NC(=O)[C@H](CO)NC(=O)[C@H](CC(C)C)N(C)C(=O)[C@H](CCCNC(=N)N)NC(=O)[C@@H]1CCCN1C(=O)[C@H](CCCNC(=N)N)NC(=O)[C@H](CCC(N)=O)NC(=O)[C@H](CCCNC(=N)N)NC(=O)[C@H](CCCNC(=N)N)NC(=O)[C@H](Cc1ccccc1)NC(=O)[C@@H](N)CCCCN)C(=O)NC(C)(C)C(=O)N[C@@H](Cc1ccc(Br)cc1)C(=O)O (H-KFRRQRPR[NMeL]SHKGP[Nle][Aib][Phe(4-Br)]-OH) | Metabolite_Notdetected | 47 | Not Active | Active | Active | Active | Toxic | Active | Active
4 | CCCC[C@H](NC(=O)[C@@H]1CCCN1C(=O)CNC(=O)[C@H](CCCCN)NC(=O)[C@H](Cc1c[nH]cn1)NC(=O)[C@H](CO)NC(=O)N(CC(C)C)NC(=O)[C@H](CCCNC(=N)N)NC(=O)[C@@H]1CCCN1C(=O)[C@H](CCCNC(=N)N)NC(=O)[C@H](CCC(N)=O)NC(=O)[C@H](CCCNC(=N)N)NC(=O)[C@H](CCCNC(=N)N)NC(=O)[C@H](Cc1ccccc1)NC(=O)[C@@H](N)CCCCN)C(=O)NC(C)(C)C(=O)N[C@@H](Cc1ccc(Br)cc1)C(=O)O (H-KFRRQRPR[azaLeu]SHKGP[Nle][Aib][Phe(4-Br)]-OH) | Metabolite_Notdetected | 68 | Not Active | Active | Active | Active | Toxic | Active | Active
5 | CCCC[C@H](NC(=O)[C@@H]1CCCN1C(=O)CNC(=O)[C@H](CCCCN)NC(=O)[C@H](Cc1c[nH]cn1)NC(=O)[C@H](CO)NC(=O)[C@](C)(CC(C)C)NC(=O)[C@H](CCCNC(=N)N)NC(=O)[C@@H]1CCCN1C(=O)[C@H](CCCNC(=N)N)NC(=O)[C@H](CCC(N)=O)NC(=O)[C@H](CCCNC(=N)N)NC(=O)[C@H](CCCNC(=N)N)NC(=O)[C@H](Cc1ccccc1)NC(=O)[C@@H](N)CCCCN)C(=O)NC(C)(C)C(=O)N[C@@H](Cc1ccc(Br)cc1)C(=O)O (H-KFRRQRPR[αMeL]SHKGP[Nle][Aib][Phe(4-Br)]-OH) | Metabolite_Notdetected | 48 | Not Active | – | – | – | Toxic | – | –
6 | CCCC[C@H](NC(=O)[C@@H]1CCCN1C(=O)CNC(=O)[C@H](CCCCN)NC(=O)[C@H](Cc1c[nH]cn1)NC(=O)[C@H](CO)NC(=O)[C@H](CC(C)C)NC(=O)[C@](C)(CCCNC(=N)N)NC(=O)[C@@H]1CCCN1C(=O)[C@H](CCCNC(=N)N)NC(=O)[C@H](CCC(N)=O)NC(=O)[C@H](CCCNC(=N)N)NC(=O)[C@H](CCCNC(=N)N)NC(=O)[C@H](Cc1ccccc1)NC(=O)[C@@H](N)CCCCN)C(=O)NC(C)(C)C(=O)N[C@@H](Cc1ccc(Br)cc1)C(=O)O (H-KFRRQRP[αMeR]LSHKGP[Nle][Aib][Phe(4-Br)]-OH) | Metabolite_Notdetected | 55 | Not Active | – | – | – | Toxic | – | –

Further lines, with some results ahead:

Row | Drug metabolism (Neprilysin [1]) | Drug degradation (Neprilysin [2]) [%] | inhibition (INH) (Neprilysin [9]) | SMILES | Activity (Heart [3]) | Activity (Mus musculus [4]) | Activity (Heart [5]) | Activity (Mus musculus [6]) | Activity (Heart [7]) | Activity (Heart [8])
7 | Metabolite_Detected | 12 | – | CSCC[C@H](NC(=O)[C@@H]1CCCN1C(=O)CNC(=O)[C@H](CCCCN)NC(=O)[C@H](Cc1cnc[nH]1)NC(=O)[C@H](CO)NC(=O)[C@H](CC(C)C)NC(=O)[C@H](CCCNC(=N)N)NC(=O)[C@@H]1CCCN1C(=O)[C@H](CCCNC(=N)N)NC(=O)[C@@H]1CCC(=O)N1)C(=O)N1CCC[C@H]1C(=O)N[C@@H](Cc1ccccc1)C(=O)O | – | – | – | – | – | –
8 | Metabolite_Detected | 39 | – | CSCC[C@H](NC(=O)[C@@H]1CCCN1C(=O)CNC(=O)[C@H](CCCCN)NC(=O)[C@H](Cc1cnc[nH]1)NC(=O)[C@H](CO)NC(=O)[C@H](CC(C)C)NC(=O)[C@H](CCCNC(=N)N)NC(=O)[C@@H]1CCCN1C(=O)[C@H](CCCNC(=N)N)NC(=O)[C@H](CCC(N)=O)NC(=O)[C@H](CCCNC(=N)N)NC(=O)[C@H](CCCNC(=N)N)NC(=O)[C@H](Cc1ccccc1)NC(=O)[C@@H](N)CCCCN)C(=O)N1CCC[C@H]1C(=O)N[C@@H](Cc1ccccc1)C(=O)O | Active | Active | Active | Toxic | Active | Active
9 | Metabolite_Notdetected | 62 | Not Active | CCCC[C@H](NC(=O)[C@@H]1CCCN1C(=O)CNC(=O)[C@H](CCCCN)NC(=O)[C@H](Cc1c[nH]cn1)NC(=O)[C@H](CO)NC(=O)[C@H](CC(C)C)NC(=O)[C@](C)(CCCNC(=N)N)NC(=O)[C@@H]1CCCN1C(=O)[C@H](CCCNC(=N)N)NC(=O)[C@@H]1CCC(=O)N1)C(=O)NC(C)(C)C(=O)N[C@@H](Cc1ccc(Br)cc1)C(=O)O | – | – | – | – | – | –
10 | Metabolite_Detected | 35 | – | CCCC[C@H](NC(=O)[C@@H]1CCCN1C(=O)CNC(=O)[C@H](CCCCN)NC(=O)[C@H](Cc1c[nH]cn1)NC(=O)[C@H](CO)NC(=O)[C@H](CC(C)C)NC(=O)[C@H](CCCNC(=N)N)NC(=O)[C@@H]1CCCN1C(=O)[C@H](CCCNC(=N)N)NC(=O)[C@H](CCC(N)=O)NC(=O)[C@H](CCCNC(=N)N)NC(=O)[C@H](CCCNC(=N)N)NC(=O)[C@H](Cc1ccccc1)NC(=O)[C@@H](N)CCCCN)C(=O)NC(C)(C)C(=O)N[C@@H](Cc1ccc(Br)cc1)C(=O)O (H-KFRRQRPRLSHKGP[Nle][Aib][Phe(4-Br)]-OH) | – | Active | – | Toxic | – | –
11 | Metabolite_Notdetected | 80 | Not Active | CCCC[C@H](NC(=O)[C@@H]1CCCN1C(=O)CNC(=O)[C@H](CCCCN)NC(=O)[C@H](Cc1c[nH]cn1)NC(=O)[C@H](CO)NC(=O)[C@@H](CC(C)C)NC(=O)[C@H](CCCNC(=N)N)NC(=O)[C@@H]1CCCN1C(=O)[C@H](CCCNC(=N)N)NC(=O)[C@H](CCC(N)=O)NC(=O)[C@H](CCCNC(=N)N)NC(=O)[C@H](CCCNC(=N)N)NC(=O)[C@H](Cc1ccccc1)NC(=O)[C@@H](N)CCCCN)C(=O)NC(C)(C)C(=O)N[C@@H](Cc1ccc(Br)cc1)C(=O)O (H-KFRRQRPR[dL]SHKGP[Nle][Aib][Phe(4-Br)]-OH) | – | – | – | Toxic | – | –
